Test results published in ChEMBL document CHEMBL2417412, “Design, synthesis, and structure-activity relationships of dihydrofuran-2-one and dihydropyrrol-2-one derivatives as novel benzoxazin-3-one-based mineralocorticoid receptor antagonists” (Bioorg Med Chem, 2013).
pIC50: −log10 of the molar value.

Key:
Androgen receptor = molecular target: T1, Androgen receptor (Homo sapiens, UniProt P10275); assay: Displacement of [3H]-Testosterone from human AR expressed in 293 cells after 16 hrs by scintillation counting; type: cell-based, HEK293
T1 sequence (P10275 whole entry): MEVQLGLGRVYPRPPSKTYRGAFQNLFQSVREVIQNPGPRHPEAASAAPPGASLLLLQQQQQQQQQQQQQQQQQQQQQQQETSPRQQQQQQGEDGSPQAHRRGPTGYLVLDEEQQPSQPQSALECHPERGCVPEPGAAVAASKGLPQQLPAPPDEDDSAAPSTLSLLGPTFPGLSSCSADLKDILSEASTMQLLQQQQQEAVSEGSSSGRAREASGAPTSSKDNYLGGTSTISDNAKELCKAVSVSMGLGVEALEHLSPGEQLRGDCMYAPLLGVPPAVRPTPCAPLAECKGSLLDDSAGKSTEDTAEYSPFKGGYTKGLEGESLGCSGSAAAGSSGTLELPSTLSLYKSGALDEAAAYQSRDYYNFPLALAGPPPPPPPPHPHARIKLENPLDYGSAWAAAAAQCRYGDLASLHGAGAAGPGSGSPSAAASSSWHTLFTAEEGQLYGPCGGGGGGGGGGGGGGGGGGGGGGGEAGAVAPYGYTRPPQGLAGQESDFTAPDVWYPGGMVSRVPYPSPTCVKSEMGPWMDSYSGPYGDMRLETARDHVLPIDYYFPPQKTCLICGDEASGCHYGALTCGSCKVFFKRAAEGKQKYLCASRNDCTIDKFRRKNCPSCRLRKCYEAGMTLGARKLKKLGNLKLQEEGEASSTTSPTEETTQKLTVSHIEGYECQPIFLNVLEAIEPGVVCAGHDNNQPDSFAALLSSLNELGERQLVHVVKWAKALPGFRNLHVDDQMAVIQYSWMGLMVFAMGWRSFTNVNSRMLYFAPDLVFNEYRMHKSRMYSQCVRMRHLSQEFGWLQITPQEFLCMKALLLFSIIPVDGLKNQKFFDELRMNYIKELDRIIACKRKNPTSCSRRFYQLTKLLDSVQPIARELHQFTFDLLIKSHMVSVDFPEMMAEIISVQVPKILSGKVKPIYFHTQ
Method in brief: (§1)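 These followed the MR cytosolic binding protocol (transfected 293 cells, TEGM buffer pH 7.2, 16 h at 4 °C, charcoal separation, scintillation counting of supernatant). The ligand was [3H]-dexamethasone for GR and [3H]-testosterone for AR. Concentrations were run in duplicate; IC50 taken as the mean of duplicate experiments from concentration-response curves.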

[1] = molecular target: T2, Mineralocorticoid receptor (Homo sapiens, UniProt P08235); assay: Displacement of [3H]-Aldosterone from human MR expressed in 293 cells after 16 hrs by scintillation counting; type: cell-based, HEK293
T2 sequence (P08235 whole entry): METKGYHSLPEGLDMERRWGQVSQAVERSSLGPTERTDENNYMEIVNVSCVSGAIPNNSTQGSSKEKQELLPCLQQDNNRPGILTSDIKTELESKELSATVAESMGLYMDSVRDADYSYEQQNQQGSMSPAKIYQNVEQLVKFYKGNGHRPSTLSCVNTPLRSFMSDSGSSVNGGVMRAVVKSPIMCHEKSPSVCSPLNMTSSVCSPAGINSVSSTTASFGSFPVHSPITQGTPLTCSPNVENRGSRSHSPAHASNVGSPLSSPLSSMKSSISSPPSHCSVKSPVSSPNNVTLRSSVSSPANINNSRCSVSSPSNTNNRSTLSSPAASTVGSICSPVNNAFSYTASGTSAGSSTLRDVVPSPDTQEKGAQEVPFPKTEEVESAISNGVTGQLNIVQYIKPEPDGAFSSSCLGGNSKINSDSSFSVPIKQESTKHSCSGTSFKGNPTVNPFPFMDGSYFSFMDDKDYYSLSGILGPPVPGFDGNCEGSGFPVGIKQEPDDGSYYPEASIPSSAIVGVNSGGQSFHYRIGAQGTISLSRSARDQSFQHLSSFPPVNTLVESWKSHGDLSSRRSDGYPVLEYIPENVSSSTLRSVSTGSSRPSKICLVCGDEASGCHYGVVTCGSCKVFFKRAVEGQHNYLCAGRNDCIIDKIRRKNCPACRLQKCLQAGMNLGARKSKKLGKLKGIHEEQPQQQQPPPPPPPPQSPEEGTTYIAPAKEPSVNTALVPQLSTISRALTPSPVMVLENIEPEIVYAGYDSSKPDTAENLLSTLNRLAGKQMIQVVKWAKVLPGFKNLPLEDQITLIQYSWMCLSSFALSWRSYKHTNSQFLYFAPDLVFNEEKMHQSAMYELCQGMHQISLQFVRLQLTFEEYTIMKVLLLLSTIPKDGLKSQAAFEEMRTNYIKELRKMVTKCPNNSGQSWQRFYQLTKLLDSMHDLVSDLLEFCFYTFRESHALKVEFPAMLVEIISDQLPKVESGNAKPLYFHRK
Method in brief: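 Cytosolic protein (0.75-1.5 mg/mL) from FreeStyle 293 cells transiently transfected with human MR was incubated for 16 h at 4 °C with 10 nM [3H]-aldosterone and serially diluted compound in TEGM buffer (Tris pH 7.2, EDTA, glycerol, DTT, molybdate, protease inhibitors). Free ligand was removed with dextran/gelatin-coated charcoal and the supernatant counted. Nonspecific binding used 100 µM cold aldosterone. Duplicates; IC50 from curve fit.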

Glucocorticoid receptor = molecular target: T3, Glucocorticoid receptor (Homo sapiens, UniProt P04150); assay: Displacement of [3H]-Dexamethasone human GR expressed in 293 cells after 16 hrs by scintillation counting; type: cell-based, HEK293; method in brief: as §1
T3 sequence (P04150 whole entry): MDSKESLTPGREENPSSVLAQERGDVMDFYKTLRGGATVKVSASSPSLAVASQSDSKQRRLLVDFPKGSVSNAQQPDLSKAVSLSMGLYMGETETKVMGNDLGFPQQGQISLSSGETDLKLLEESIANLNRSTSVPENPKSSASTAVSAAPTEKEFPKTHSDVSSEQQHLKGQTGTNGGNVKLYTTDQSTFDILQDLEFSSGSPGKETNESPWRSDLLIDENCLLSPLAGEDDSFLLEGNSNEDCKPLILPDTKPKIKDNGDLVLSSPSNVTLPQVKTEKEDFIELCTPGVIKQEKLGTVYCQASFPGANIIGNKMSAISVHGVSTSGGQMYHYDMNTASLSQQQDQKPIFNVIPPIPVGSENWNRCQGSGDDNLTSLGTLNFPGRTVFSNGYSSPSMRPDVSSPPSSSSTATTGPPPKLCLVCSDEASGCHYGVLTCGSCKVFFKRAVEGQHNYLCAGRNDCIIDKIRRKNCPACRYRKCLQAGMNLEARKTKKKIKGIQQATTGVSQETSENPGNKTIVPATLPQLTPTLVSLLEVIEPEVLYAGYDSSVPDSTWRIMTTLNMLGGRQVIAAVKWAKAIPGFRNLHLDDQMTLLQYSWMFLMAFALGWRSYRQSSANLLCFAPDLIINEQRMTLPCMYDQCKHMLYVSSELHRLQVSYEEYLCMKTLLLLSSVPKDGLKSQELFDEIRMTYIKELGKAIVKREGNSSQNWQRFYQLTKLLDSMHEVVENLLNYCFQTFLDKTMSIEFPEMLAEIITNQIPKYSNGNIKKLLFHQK

Progesterone receptor = molecular target: T4, Progesterone receptor (Homo sapiens, UniProt P06401); assay: Displacement of [3H]-Progesterone from human PR expressed in 293 cells after 16 hrs by scintillation counting; type: cell-based, HEK293
T4 sequence (P06401 whole entry): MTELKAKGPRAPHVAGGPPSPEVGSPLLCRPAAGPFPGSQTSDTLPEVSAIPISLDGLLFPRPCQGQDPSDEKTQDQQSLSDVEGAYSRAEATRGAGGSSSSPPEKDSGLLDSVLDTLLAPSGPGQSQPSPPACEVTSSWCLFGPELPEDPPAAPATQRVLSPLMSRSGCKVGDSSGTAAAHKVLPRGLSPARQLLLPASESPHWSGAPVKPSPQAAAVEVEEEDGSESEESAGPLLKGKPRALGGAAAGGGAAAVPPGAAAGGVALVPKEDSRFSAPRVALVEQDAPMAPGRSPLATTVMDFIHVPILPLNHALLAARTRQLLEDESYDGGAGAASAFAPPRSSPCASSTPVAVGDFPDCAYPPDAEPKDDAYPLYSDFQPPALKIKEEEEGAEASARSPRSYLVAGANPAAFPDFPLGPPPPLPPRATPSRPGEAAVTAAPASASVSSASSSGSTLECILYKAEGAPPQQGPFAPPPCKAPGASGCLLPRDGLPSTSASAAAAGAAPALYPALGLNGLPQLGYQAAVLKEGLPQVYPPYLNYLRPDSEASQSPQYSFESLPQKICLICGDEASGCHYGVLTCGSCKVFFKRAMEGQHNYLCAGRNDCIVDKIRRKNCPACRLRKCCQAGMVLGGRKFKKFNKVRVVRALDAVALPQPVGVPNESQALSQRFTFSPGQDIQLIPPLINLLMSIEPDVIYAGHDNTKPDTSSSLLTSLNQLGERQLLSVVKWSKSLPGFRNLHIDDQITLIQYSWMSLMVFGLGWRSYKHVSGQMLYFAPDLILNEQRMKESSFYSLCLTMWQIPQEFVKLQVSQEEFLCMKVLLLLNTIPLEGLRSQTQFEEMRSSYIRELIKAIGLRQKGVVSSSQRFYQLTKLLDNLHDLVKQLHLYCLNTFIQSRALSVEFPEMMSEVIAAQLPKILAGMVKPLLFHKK
Method in brief: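 The PR assay ran like the MR cytosolic binding assay from transfected 293 cells, with 5 nM [3H]-progesterone as ligand. Incubation was 16 h at 4 °C in TEGM buffer pH 7.2, followed by dextran/gelatin-charcoal removal of free label and scintillation counting of the supernatant. Concentrations were run in duplicate; IC50 taken as the mean of duplicate experiments from concentration-response curves.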

[2] = molecular target: T2, Mineralocorticoid receptor; assay: Antagonist activity at MR (unknown origin) expressed in COS1 cells after 1 day by luciferase reporter gene assay; type: cell-based, COS-1
Method in brief: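 Human MR plasmid, MMTV-luciferase reporter and pRL-TK were lipofected into COS-1 cells, which were cultured for 1 day. Cells were then reseeded in low-glucose D-MEM with 0.1% BSA. Serial compound concentrations were added with 1 nM aldosterone (final) for 1 day at 37 °C in 5% CO2. Luciferase was read, and IC50 came from a sigmoidal fit.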

HEK293 [3] = assay: Selectivity ratio of IC50 for human AR expressed in 293 cells to IC50 for human MR expressed in 293 cells; type: cell-based
HEK293 [4] = assay: Selectivity ratio of IC50 for human GR expressed in 293 cells to IC50 for human MR expressed in 293 cells; type: cell-based
HEK293 [5] = assay: Selectivity ratio of IC50 for human PR expressed in 293 cells to IC50 for human MR expressed in 293 cells; type: cell-based

pIC50 (Androgen receptor) | pIC50 [1] | pIC50 (Glucocorticoid receptor) | pIC50 (Progesterone receptor) | pIC50 [2] | Compound | Ratio IC50 (HEK293 [3]) | Ratio IC50 (HEK293 [4]) | Ratio IC50 (HEK293 [5])
< 5.00 | 7.04 | 5.30 | 5.49 | – | CC1NC(=O)C(c2ccc(F)cc2)=C1c1cc(F)c2c(c1)NC(=O)CO2 (configuration not stated) | – | – | –
< 5.00 | 6.30 | < 5.00 | < 5.00 | – | O=C1COc2ccc(C3=C(c4ccc(F)cc4)C(=O)OC3)cc2N1 | – | – | –
< 5.00 | 6.26 | < 5.00 | 5.30 | – | CC1(F)OC(=O)C(c2ccc(F)cc2)=C1c1ccc2c(c1)NC(=O)CO2 (configuration not stated) | – | – | –
< 5.00 | – | 5.42 | 6.13 | – | CC1OC(=O)C(c2ccc(F)cc2)=C1c1ccc2c(c1)NC(=O)CO2 (racemic) | – | – | –
< 5.00 | 7.03 | 5.04 | 5.25 | – | CC1NC(=O)C(c2ccc(F)cc2)=C1c1ccc2c(c1)NC(=O)CO2 (configuration not stated) | – | – | –
< 5.00 | 6.12 | < 5.00 | 5.74 | – | Cc1cc(F)ccc1C1=C(c2ccc3c(c2)NC(=O)CO3)COC1=O | – | – | –
< 5.00 | 5.92 | 5.33 | 6.00 | – | CC1(C)OC(=O)C(c2ccc(F)cc2)=C1c1ccc2c(c1)NC(=O)CO2 | – | – | –
< 5.00 | – | < 5.00 | 5.34 | – | O=C1COc2ccc(C3=C(c4ccc(F)cc4F)C(=O)OC3)cc2N1 | – | – | –
< 5.00 | 7.17 | 5.66 | 6.40 | – | CC1C(c2ccc3c(c2)NC(=O)CO3)=C(c2ccc(F)cc2)C(=O)N1C1CC1 (configuration not stated) | – | – | –
< 5.00 | 7.37 | 5.31 | < 5.00 | 7.08 | Cc1cc(C2=C(c3ccc(F)cc3)C(=O)NC2C)cc2c1OCC(=O)N2 (configuration not stated) | > 200 | 100 | > 200
< 5.00 | 5.92 | 5.70 | 5.66 | – | CCC1OC(=O)C(c2ccc(F)cc2)=C1c1ccc2c(c1)NC(=O)CO2 (configuration not stated) | – | – | –
< 5.00 | 6.77 | 5.68 | 7.21 | – | CC1C(c2ccc3c(c2)NC(=O)CO3)=C(c2ccc(F)cc2)C(=O)N1C (configuration not stated) | – | – | –
< 5.00 | 5.80 | < 5.00 | < 5.00 | – | CC1C(c2ccc3c(c2)NC(=O)CO3)=C(c2ccc(F)cc2)C(=O)N1CCO (configuration not stated) | – | – | –
< 5.00 | 7.48 | 5.80 | 6.11 | – | CCN1C(=O)C(c2ccc(F)cc2)=C(c2ccc3c(c2)NC(=O)CO3)C1C (configuration not stated) | – | – | –
< 5.00 | 7.64 | 5.96 | 5.80 | – | CC1NC(=O)C(c2ccc(F)cc2)=C1c1cc(Cl)c2c(c1)NC(=O)CO2 (configuration not stated) | – | – | –
